Experimental data from ChEMBL document CHEMBL1136272, “Development of a presynaptic 5-HT1A antagonist” (Bioorg Med Chem Lett, 2003).

Experiments:
[1] = target: T1, 5-hydroxytryptamine receptor 1A (Rattus norvegicus, UniProt P19327); assay: Inhibition of the 5-hydroxytryptamine 1A receptor in rat dorsal raphe
T1 sequence (P19327 whole entry): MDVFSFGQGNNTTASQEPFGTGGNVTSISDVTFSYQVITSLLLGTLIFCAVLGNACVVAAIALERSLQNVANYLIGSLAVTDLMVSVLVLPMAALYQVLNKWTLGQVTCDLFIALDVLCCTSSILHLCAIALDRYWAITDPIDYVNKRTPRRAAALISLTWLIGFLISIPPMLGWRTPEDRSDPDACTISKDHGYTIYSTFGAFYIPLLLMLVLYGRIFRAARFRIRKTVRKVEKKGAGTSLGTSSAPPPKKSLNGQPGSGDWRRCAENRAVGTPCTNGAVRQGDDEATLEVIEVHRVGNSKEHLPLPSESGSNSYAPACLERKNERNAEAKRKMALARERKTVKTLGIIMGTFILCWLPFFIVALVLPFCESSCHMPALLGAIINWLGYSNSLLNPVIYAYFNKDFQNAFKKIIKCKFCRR

[2] = target: 5-hydroxytryptamine receptor 1B (Rattus norvegicus, UniProt P28564); assay: Inhibitory concentration required against 5-hydroxytryptamine 1B receptor in rat striatum using [3H]5-HT; assay type: tissue-based
Chain of 5-hydroxytryptamine receptor 1B (P28564 whole entry): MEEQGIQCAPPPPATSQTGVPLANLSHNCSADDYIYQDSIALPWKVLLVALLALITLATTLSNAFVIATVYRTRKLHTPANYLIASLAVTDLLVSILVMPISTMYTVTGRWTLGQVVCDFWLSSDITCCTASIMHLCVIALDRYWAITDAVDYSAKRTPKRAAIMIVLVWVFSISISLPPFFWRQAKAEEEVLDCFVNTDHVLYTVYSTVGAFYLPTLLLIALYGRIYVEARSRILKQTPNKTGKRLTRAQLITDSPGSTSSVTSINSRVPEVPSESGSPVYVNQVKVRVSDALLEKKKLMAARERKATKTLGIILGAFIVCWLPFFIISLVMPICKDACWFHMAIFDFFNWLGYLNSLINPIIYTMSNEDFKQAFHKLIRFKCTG

[3] = target: Serotonin 2 (5-HT2) receptor (Rattus norvegicus, UniProt P30994+P08909+P14842); assay: Inhibitory concentration required against 5-hydroxytryptamine 2 receptor in rat cortex using [3H]spiperone
[4] = target: T2, Adrenergic receptor alpha-2 (Rattus norvegicus, UniProt P22086+P19328+P22909); assay: Inhibitory concentration required against Alpha-2 adrenergic receptor in rat cortex [3H]clonidine
T2 sequence (P22086 whole entry): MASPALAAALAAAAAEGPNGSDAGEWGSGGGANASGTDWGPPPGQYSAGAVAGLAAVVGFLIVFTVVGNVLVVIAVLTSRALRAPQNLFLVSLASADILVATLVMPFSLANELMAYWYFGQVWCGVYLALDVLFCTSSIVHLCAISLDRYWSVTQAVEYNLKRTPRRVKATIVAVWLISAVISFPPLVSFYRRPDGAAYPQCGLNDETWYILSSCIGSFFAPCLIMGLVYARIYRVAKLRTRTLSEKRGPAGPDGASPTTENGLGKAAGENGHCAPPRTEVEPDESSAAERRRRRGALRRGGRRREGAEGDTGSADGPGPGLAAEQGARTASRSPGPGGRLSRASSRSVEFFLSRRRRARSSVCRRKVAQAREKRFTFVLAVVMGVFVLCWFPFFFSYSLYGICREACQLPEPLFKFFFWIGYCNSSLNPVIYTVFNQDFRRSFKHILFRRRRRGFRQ
T2 sequence (P19328 whole entry): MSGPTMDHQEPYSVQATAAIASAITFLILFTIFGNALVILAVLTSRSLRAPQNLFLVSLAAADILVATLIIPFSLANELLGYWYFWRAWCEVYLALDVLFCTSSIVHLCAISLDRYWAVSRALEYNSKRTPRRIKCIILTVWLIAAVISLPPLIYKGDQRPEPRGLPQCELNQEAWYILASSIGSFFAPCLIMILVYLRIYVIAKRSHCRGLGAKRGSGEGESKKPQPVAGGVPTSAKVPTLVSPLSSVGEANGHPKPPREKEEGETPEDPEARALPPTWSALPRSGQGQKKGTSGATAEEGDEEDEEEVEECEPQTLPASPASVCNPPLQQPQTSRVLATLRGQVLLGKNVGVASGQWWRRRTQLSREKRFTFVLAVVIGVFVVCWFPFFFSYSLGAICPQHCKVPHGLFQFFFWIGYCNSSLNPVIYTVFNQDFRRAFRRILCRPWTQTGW
T2 sequence (P22909 whole entry): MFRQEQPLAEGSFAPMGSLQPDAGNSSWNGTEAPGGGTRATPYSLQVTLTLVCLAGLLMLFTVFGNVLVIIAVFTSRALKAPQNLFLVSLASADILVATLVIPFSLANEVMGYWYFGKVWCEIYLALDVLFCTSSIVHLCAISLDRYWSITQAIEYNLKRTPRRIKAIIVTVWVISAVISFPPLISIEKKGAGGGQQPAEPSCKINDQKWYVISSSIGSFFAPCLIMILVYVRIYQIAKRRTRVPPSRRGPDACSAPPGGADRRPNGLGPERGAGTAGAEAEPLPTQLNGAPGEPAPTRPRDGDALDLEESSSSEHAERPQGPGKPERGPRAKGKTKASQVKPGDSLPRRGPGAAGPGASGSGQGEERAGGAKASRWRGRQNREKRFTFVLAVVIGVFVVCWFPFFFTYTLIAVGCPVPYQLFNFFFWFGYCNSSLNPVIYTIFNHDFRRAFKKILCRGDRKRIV

[5] = target: T3, Adrenergic receptor alpha-1 (Rattus norvegicus, UniProt P15823+P23944+P43140); assay: Inhibitory concentration required against alpha-1 adrenergic receptor in rat cortex using [3H]-WB- 4101
T3 sequence (P15823 whole entry): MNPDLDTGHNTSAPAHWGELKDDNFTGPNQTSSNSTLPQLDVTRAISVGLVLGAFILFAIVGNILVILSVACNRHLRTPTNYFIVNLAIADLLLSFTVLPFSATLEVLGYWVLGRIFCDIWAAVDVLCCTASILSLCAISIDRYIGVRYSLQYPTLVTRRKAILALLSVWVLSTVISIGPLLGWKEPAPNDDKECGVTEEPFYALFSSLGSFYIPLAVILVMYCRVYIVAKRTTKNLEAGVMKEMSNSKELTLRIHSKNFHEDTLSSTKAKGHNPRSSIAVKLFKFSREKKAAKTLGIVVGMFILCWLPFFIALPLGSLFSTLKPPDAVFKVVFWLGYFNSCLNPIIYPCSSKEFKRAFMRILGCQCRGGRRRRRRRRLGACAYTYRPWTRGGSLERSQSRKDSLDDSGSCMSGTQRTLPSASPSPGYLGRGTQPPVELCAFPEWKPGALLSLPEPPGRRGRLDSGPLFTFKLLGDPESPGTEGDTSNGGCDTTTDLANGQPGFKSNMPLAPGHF
T3 sequence (P23944 whole entry): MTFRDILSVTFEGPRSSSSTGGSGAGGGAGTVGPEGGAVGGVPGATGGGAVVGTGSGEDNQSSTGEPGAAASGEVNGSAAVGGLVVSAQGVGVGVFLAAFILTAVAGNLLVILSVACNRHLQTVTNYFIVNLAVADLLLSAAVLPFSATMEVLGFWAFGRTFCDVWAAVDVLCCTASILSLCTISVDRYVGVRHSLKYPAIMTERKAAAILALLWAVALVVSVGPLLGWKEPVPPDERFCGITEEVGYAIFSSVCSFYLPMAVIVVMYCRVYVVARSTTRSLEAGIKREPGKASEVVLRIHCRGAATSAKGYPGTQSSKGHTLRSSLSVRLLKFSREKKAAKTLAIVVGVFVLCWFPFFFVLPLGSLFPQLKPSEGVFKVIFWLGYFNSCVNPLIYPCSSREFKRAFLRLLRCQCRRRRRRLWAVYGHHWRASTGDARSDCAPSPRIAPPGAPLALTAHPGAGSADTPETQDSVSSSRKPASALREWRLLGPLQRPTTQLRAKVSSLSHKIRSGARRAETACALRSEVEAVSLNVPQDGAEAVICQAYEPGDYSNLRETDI
T3 sequence (P43140 whole entry): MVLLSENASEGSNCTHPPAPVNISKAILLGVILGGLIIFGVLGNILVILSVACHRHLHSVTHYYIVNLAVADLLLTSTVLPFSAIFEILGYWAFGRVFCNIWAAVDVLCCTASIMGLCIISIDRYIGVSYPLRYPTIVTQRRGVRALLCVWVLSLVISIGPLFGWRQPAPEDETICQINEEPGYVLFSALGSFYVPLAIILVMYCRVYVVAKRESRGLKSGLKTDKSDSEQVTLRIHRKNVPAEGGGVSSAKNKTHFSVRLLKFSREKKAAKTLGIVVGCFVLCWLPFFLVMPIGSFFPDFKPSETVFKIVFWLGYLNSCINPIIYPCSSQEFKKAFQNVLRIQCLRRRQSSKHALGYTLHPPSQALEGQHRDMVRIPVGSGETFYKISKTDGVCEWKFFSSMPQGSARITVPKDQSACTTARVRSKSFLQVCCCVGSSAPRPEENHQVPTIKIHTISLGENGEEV

[6] = target: D(2) dopamine receptor (Rattus norvegicus, UniProt P61169); assay: Inhibitory concentration required against Dopamine receptor D2 in rat striatum; assay type: tissue-based
Chain of D(2) dopamine receptor (P61169 whole entry): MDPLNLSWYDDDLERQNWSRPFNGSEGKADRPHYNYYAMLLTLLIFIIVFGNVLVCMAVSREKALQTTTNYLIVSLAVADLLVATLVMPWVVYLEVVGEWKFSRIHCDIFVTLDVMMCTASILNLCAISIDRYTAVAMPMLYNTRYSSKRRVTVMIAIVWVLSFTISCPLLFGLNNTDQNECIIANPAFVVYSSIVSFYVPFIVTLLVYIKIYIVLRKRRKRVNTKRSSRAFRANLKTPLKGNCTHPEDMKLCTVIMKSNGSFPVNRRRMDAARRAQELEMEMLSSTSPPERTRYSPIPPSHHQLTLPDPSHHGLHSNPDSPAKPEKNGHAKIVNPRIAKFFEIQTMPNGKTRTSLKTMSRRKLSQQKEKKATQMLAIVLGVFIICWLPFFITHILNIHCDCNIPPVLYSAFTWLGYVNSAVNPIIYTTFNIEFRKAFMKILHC

[7] = system: Rattus norvegicus; assay: In vivo motor activity determined in rat at 0.1 mg/kg of ip administration; assay type: functional; conditions: route intraperitoneal
Summary of the method: (§1)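 Rat social interaction paradigm with total motor activity counts recorded in the same session. All compounds were given ip, with a saline-treated control group. Combination arms gave a 0.1 mg/kg agent together with a second agent at 1 mg/kg, both ip. Social interaction time (s) and motor counts are reported as mean ± SEM, with significance tested against saline control.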

[8] = system: Rattus norvegicus; assay: Social interaction time determined in vivo in rat at 0.1 mg/kg of ip administration; assay type: functional; conditions: route intraperitoneal; summary of the method: as §1
[9] = target: Sodium-dependent serotonin transporter (Rattus norvegicus, UniProt P31652); assay: Inhibitory concentration required against 5-HT uptake in rat cortex
Chain of Sodium-dependent serotonin transporter (P31652 whole entry): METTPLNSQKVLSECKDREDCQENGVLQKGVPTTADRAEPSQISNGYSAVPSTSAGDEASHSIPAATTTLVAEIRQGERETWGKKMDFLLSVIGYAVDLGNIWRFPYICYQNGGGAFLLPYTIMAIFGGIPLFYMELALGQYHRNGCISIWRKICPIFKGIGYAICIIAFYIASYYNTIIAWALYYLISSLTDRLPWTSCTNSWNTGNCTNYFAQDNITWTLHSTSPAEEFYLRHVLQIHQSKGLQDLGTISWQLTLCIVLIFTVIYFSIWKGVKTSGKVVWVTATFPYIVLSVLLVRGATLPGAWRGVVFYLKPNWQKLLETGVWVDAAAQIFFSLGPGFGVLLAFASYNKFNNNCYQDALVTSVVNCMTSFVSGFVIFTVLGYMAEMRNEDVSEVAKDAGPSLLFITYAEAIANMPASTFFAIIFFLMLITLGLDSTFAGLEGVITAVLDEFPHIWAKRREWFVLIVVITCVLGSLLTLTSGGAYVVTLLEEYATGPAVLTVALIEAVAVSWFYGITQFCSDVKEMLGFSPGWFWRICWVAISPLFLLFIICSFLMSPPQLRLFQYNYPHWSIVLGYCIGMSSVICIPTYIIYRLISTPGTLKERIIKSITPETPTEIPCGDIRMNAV

[10] = system: Rattus norvegicus; assay: In vivo motor activity determined in rat at 1.7 + 1 mg/kg of ip administration; assay type: functional; conditions: route intraperitoneal
Summary of the method: (§2)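 Rats dosed i.p. against a saline-treated control group. Social interaction time (s) and total motor activity (counts) were recorded in the same social-interaction session and reported as mean ± SEM, with significance tested against saline control.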

[11] = system: Rattus norvegicus; assay: Social interaction time determined in vivo in rat at 1.7 + 1 mg/kg of ip administration; assay type: functional; conditions: route intraperitoneal; summary of the method: as §2
[12] = system: Rattus norvegicus; assay: In vivo motor activity determined in rat at 1.7 mg/kg of ip administration; assay type: functional; conditions: route intraperitoneal; summary of the method: as §2
[13] = system: Rattus norvegicus; assay: Social interaction time determined in vivo rat at 1.7 mg/kg of ip administration; assay type: functional; conditions: route intraperitoneal; summary of the method: as §2

## OC1(c2ccc3c(c2)OCO3)CCC(N2CCN(Cc3ccccc3)CC2)CC1 (stereo not drawn)
[1]
  IC50: 20 nM
[2]
  IC50: > 1000 nM
[3]
  IC50: 11000 nM
[4]
  IC50: 410 nM
[5]
  IC50: 700 nM
[6]
  IC50: 1700 nM
[7]
  Motor activity: 4700 Counts
[8]
  Time: 104 s
[9]
  IC50: > 1000 nM

## CN1C(=O)CN=C(c2ccccc2)c2cc(Cl)ccc21.COc1cccc(CN2CCN(C3CCC(O)(c4ccc5c(c4)OCO5)CC3)CC2)c1 (stereo not drawn)
[10]
  Motor activity: 4900 Counts
[11]
  Time: 113 s

## CN1C(=O)CN=C(c2ccccc2)c2cc(Cl)ccc21 [DIAZEPAM]
[12]
  Motor activity: 5100 Counts
[13]
  Time: 120 s
